Data as given in PMC3523390 (Molecular pharmacology, 2010).
Where two headings read alike, the source gives them in different places.

What was measured:
hPPARγ = molecular target: T1, hPPARγ (Homo sapiens, UniProt P37231); test: PPAR luciferase reporter gene transactivation in HEK-293 cells; format: cell-based; settings: for hPPARγ Maximal Fold Activation / EC50: HEK-293, 18 h, N.D. = not detected up to 100 μM; for hPPARγ Maximal Fold Activation: fold induction vs DMSO; for concentration to reach saturation response (maximal activation): hPPARγ luciferase reporter, HEK-293; for EC50: read-out: hPPARγ EC50
T1 sequence (P37231 1-477 isoform P37231-2): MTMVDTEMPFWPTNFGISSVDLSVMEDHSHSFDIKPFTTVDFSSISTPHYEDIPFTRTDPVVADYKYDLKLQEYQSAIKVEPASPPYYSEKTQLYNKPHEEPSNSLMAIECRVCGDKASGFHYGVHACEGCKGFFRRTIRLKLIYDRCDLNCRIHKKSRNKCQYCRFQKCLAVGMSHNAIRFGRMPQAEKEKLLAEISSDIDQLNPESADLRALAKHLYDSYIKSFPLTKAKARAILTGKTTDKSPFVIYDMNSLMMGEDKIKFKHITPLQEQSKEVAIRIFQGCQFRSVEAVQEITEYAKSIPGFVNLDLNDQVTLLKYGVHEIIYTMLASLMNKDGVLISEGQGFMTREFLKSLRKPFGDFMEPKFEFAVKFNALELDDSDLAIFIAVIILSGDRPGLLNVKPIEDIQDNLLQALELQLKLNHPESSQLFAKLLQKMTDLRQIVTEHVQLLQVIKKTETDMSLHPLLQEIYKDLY

Mouse PPARγ = molecular target: T2, Mouse PPARγ (Mus musculus, UniProt P37238); test: as above; format: cell-based; settings: for Mouse PPARγ Maximal Fold Activation: fold induction vs DMSO
T2 sequence (P37238 1-505): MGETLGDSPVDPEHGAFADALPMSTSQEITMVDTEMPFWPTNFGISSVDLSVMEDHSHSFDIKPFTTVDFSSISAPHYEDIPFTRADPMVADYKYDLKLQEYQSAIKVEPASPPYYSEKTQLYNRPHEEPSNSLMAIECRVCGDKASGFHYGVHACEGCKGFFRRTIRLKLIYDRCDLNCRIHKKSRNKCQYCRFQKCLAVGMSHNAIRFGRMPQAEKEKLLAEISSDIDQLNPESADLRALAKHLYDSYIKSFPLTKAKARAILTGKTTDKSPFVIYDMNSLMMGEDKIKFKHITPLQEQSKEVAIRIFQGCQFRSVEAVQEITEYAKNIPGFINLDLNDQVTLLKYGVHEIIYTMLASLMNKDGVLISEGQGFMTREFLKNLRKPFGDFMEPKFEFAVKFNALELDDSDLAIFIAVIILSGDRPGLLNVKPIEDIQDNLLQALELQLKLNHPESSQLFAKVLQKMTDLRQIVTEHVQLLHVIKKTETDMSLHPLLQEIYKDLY

3T3-L1 preadipocytes = test: 3T3-L1 adipocyte differentiation; format: cell-based, rodent; settings: 10 μM compound, 7 to 8 days
How it was run: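 Mouse 3T3-L1 preadipocytes grown in DMEM with 10% calf serum to confluence (day −2), held 2 more days, then switched at day 0 to DMEM with 10% FCS, 1 μg/ml insulin and test compound (DMSO ≤0.1% final). Medium renewed every 2 days to day 7–8. Cells formalin-fixed 1 h, Oil Red O-stained 10 min, photographed; bound dye eluted in isopropanol, read at 550 nm.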

hPPARγ LBD [1] = molecular target: T3, hPPARγ LBD (Homo sapiens, UniProt P37231); test: LanthaScreen TR-FRET PPARγ competitive ligand binding assay; settings: for Ki: hPPARγ LBD, displacement of Fluormone Pan-PPAR Green, Cheng-Prusoff
T3 sequence (P37231 238-503 limits assumed): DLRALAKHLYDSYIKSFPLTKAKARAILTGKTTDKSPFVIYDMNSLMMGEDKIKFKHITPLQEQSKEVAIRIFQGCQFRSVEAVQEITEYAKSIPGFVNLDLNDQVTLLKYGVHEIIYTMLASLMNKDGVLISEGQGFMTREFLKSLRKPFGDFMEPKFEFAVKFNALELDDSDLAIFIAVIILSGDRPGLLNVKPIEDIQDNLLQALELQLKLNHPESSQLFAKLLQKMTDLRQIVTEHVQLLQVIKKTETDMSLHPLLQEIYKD

[2] = system: type 2 diabetic Goto-Kakizaki rats; settings: ref Sohn et al., 2007; cited from earlier work
[3] = system: 3T3-L1 cells and C3H10T1/2 cells; settings: ref Choi et al., 2009; cited from earlier work
hPPARγ LBD [4] = molecular target: T3, hPPARγ LBD; test: LanthaScreen TR-FRET PPARγ coactivator; format: biochemical; settings: 1 h incubation, 520 nm/495 nm ratio
hPPARα = molecular target: T4, hPPARα (Homo sapiens, UniProt Q07869); test: PPAR luciferase reporter gene transactivation in HEK-293 cells; format: cell-based; settings: HEK-293, 18 h, fold induction vs DMSO; N.D. = not detected up to 100 μM
T4 sequence (Q07869 1-468): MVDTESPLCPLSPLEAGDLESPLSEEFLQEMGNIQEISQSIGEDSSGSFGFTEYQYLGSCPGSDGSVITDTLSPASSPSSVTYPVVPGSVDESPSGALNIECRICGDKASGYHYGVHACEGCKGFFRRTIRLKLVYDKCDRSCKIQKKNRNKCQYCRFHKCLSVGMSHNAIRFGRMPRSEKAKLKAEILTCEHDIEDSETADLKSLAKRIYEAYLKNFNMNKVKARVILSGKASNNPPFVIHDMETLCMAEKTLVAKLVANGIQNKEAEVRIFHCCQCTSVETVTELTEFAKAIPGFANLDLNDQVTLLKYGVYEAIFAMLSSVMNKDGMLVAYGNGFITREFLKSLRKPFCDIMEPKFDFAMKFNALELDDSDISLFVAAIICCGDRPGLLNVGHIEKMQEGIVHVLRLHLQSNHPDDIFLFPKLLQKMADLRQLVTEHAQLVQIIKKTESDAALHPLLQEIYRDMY

[5] = HEK-293, 18 h, N.D. = not detected up to 100 μM
[6] = read-out: Mouse PPARγ EC50, HEK-293, 18 h, N.D. = not detected up to 100 μM

In the case of `C=CCc1cc(OC)c(O)c(-c2cc(CC=C)cc(OC)c2O)c1` [Compound 1, dieugenol], the “hPPARγ Maximal Fold Activation” value (hPPARγ) is reported as 3.58, the “concentration to reach saturation response (maximal activation)” value (hPPARγ) is reported as “approximately 1 μM” and the EC50 (hPPARγ) is reported as 620 nM. The “Mouse PPARγ Maximal Fold Activation” value (Mouse PPARγ; [5]) was 2.93, the EC50 (Mouse PPARγ; [6]) was 930 nM and the “adipogenic activity (differentiation to adipocytes, Oil Red O)” value (3T3-L1 preadipocytes) was “induced 3T3-L1 preadipocyte differentiation”. It also gave a Ki (hPPARγ LBD [1]) of 240 nM.

In the case of `CCCc1cc(OC)c(O)c(-c2cc(CCC)cc(OC)c2O)c1` [Compound 2, tetrahydrodieugenol], the “hPPARγ Maximal Fold Activation” value (hPPARγ) is reported as 3.34, the “concentration to reach saturation response (maximal activation)” value (hPPARγ) is reported as “approximately 1 μM” and the EC50 (hPPARγ) is reported as 330 nM. The “Mouse PPARγ Maximal Fold Activation” value (Mouse PPARγ; [5]) was 2.98, the EC50 (Mouse PPARγ; [6]) was 380 nM and the “adipogenic activity (differentiation to adipocytes, Oil Red O)” value (3T3-L1 preadipocytes) was “induced 3T3-L1 preadipocyte differentiation”. For the same compound, the Ki (hPPARγ LBD [1]) was 320 nM.

For `C=CCc1ccc(O)c(-c2cc(CC=C)ccc2O)c1` [Compound 3, magnolol], the fasting blood glucose [2] is listed as “decreased”, the plasma insulin levels [2] is listed as “decreased” and the EC50 (Mouse PPARγ) is listed as 1140 nM. The “adipogenic activity (differentiation to adipocytes, Oil Red O)” value (3T3-L1 preadipocytes) was “induced 3T3-L1 preadipocyte differentiation” and the adipocyte differentiation [3] was “enhances adipocyte differentiation”.

In the case of `C=CCc1ccc(O)c(OC)c1` [Compound 4, eugenol, reference compound], the “TRAP220/DRIP-2 coactivator peptide recruitment to the PPARγ LBD” value (hPPARγ LBD [4]) is reported as “not active”, the “adipogenic activity (differentiation to adipocytes, Oil Red O)” value (3T3-L1 preadipocytes) is reported as “no adipogenic activity” and the “binding to the hPPARγ LBD” value (hPPARγ LBD [1]; test concentrations up to 100 μM) is reported as “did not bind to the receptor at all”.

For `CC(C)(Sc1ccc(CCN(CCCCC2CCCCC2)C(=O)NC2CCCCC2)cc1)C(=O)O` [GW7647], the “hPPARα Maximal Fold Activation” value (hPPARα) was 3.09.
